PAD4 FP inh: inhibitors of human PAD4 | recombinant PAD4, RCA probe fluorescence polarization | inhibition, % at 6.36 µM | hit rate 0.41% among 330,000 | AID 485272;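 active means percent inhibition above a cutoff equal to the mean of all tested compounds plus 3 SD, cut at about 15% in these data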
TCR CD3 inh: inhibitors of human TCR-CD3 interaction. hit rate 0.37% among 360,000. inhibition, % at 9.4 µM. TAMRA-labeled TCR probe fluorescence, biochemical. AID 651800; in the data active means inhibition above about 19%;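 further: recombinant mutant TCR 2C K166C tagged with TAMRA read by polarization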
GSTO1 counter: GSTO1 inhibition, counter-screen for RBBP9 inhibitors; P78417; recombinant GSTO1, activity-based probe fluorescence polarization; inhibition, % at 5.96 µM; hit rate 1.1% among 300,000;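 active means inhibition above the campaign mean inhibition plus 3 SD, cut at about 35% in these data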
Target sequence (P78417 whole entry, looked up): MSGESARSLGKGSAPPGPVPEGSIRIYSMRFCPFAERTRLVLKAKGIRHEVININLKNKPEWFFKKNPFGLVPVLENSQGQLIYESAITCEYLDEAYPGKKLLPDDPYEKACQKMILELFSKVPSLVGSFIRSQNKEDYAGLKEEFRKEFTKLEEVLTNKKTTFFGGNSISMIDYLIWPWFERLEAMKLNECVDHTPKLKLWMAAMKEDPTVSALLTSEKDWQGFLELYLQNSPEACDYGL
Apaf-1 inh: inhibitors of human Apaf-1 apoptosome. O14727. reconstituted apoptosome caspase-3 activity, DEVD-Rh110 fluorescence. inhibition, % at 20 µM. hit rate 0.71% among 330,000. AID 489030; active means inhibition of at least 40% at 20 µM
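System: reconstituted apoptosome with Apaf-1, cytochrome c, caspase-9, procaspase-3, dATP; Signal: Rh110 fluorescence intensity; Schedule: 30 min compound preincubation, 50 min activation, room temperature; Reagent: cytochrome c trigger plus (Z-DEVD)2-Rh110 caspase-3 substrate.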
SIAE primary: human SIAE inhibition, primary screen | SIAE FP-Rh probe binding, fluorescence polarization | AID 1053197 | hit rate 0.69% among 370,000 | Q9HAT2 | inhibition, % at 9.66 µM;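 active means inhibition above a cutoff: mean of compounds within the control limits plus 3 SD of those, cut at about 17% in these data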
TDP2 inh: TDP2 (human) inhibition, absorbance primary screen | O95551 | recombinant TDP2, T5PNP hydrolysis, p-nitrophenol absorbance 415 nm | inhibition, % at 12.8 µM | hit rate 0.34% among 370,000 | AID 720702;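 active means inhibition above the mean of all tested compounds plus 3 SD, set per campaign, cut at about 25% in these data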
Target sequence (O95551 whole entry, looked up): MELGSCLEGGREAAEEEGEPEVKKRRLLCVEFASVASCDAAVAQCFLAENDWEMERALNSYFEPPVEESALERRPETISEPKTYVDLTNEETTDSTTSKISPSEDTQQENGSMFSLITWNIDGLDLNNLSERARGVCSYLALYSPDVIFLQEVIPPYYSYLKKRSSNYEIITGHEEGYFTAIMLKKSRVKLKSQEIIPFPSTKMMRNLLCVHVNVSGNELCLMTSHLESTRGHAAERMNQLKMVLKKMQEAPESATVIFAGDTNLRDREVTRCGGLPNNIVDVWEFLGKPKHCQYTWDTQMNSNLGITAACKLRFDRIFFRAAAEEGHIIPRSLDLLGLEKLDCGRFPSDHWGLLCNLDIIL
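Read-out basis: percent inhibition. System: recombinant human TDP2. Buffer or medium: Mg2+-containing Tris-HCl buffer, pH 7.5. Repeats: single replicate. Timing: reaction 2 h, 37 °C. Benchmarks: high control without enzyme, low control DMSO plus TDP2. Probe or stimulus: 5 mM T5PNP. Doses: 12.8 µM only. Measured by: epi absorbance of p-nitrophenol freed from T5PNP by hydrolysis.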
GSTO1 inh conf: confirmation of human GSTO1 inhibitors; shares compounds with GSTO1 counter; hit rate 54% among 2,400; AID 2176; inhibition, % at 5.96 µM; recombinant GSTO1, probe fluorescence polarization;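 active means inhibition above the primary screen's cutoff, its mean inhibition plus 3 SD, cut at about 35% in these data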;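 further: loss of polarization as inhibitors block binding of rhodamine sulfonate ester activity probe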
Of the large screens only hits and unclear results are named; the others gave an inactive call (follow-up assays come after a bar, where shown); ! = repeats disagree. Rows were chosen to be rich in hits. Some 2.4% of all compounds tested hit in one or more screens of this group.

O=C(Nc1cccc(O)c1)c1ccc(C(F)(F)F)cc1	none
O=P(O)(Cc1ccccc1)Cc1ccccc1	GSTO1 counter 46.6 | GSTO1 inh conf inactive
Cc1cc(C)c(S(=O)(=O)NCc2cn3ccccc3n2)c(C)c1	GSTO1 counter 39 | GSTO1 inh conf inactive
COC(=O)Nc1nnc(-c2ccco2)s1	none
CCCNC(=O)c1ccc2c(=O)n3c(-c4ccc(C)cc4)csc3nc2c1	GSTO1 counter 46 | GSTO1 inh conf inactive
COC(=O)CCCC1=CC2=C(c3ccccc3)C(=O)C(C)(OC(=O)C3CCCC3)C(=O)C2=CN1CC1CC1 (stereo not drawn)	GSTO1 counter 49 | GSTO1 inh conf inactive
CCCCN(C(=O)CSc1nnc(Nc2ccccc2)s1)c1c(N)n(CCC)c(=O)[nH]c1=O	PAD4 FP inh 20
CCOc1cc(/C=C2\C(=O)N(c3nc(-c4ccc(Br)cc4)cs3)N=C2c2ccccc2)ccc1O	Apaf-1 inh 53 (no result: TCR CD3 inh, SIAE primary, TDP2 inh)
Cc1ccc(/C=C2\SC(=S)N(/N=C/c3cc([N+](=O)[O-])ccc3O)C2=O)o1	GSTO1 counter 50 (no result: TCR CD3 inh, SIAE primary, TDP2 inh) | GSTO1 inh conf 43
COc1ccc(N2C(=O)[C@@H]3[C@H](C2=O)[C@H]2c4ccccc4C=CN2[C@@H]3C(=O)Nc2ccccc2)cc1	Apaf-1 inh 67
Cc1ccc(S(=O)(=O)Nc2ccc(O)c3cccnc23)cc1	GSTO1 counter 50 | GSTO1 inh conf inactive
O=C(NCCCO)Nc1ccc2nc(-c3ccco3)c(-c3ccco3)nc2c1	GSTO1 counter 66, Apaf-1 inh 57 (no result: TCR CD3 inh, SIAE primary, TDP2 inh)
Cc1ccc(OCc2nnc(SCC(=O)Nc3ccc(N4CCOCC4)cc3)o2)cc1	none
CN(C)C(=O)c1cc(C(=O)c2ccccc2)c[nH]1	GSTO1 counter 67 | GSTO1 inh conf inactive
c1csc(C2Nc3cccc4cccc(c34)N2)c1	GSTO1 counter 43.8 | GSTO1 inh conf inactive
CN(CC(=O)NC(=O)NCc1ccccc1)CC(=O)Nc1ccc(Cl)c(C(F)(F)F)c1	none
CCN(CCCNS(=O)(=O)c1ccc2c(c1)oc(=O)n2C)c1cccc(C)c1	GSTO1 counter 38 | GSTO1 inh conf 36
CCOC(=O)C/C(N)=N/NC(=O)c1ccc(Cl)cc1Cl	GSTO1 counter 62.1 | GSTO1 inh conf inactive
COc1cc(OC)cc(C(=O)NCC(=O)NCC(c2ccco2)N2CCCCC2)c1 (stereo not drawn)	none (no result: GSTO1 counter)
CCc1ccc(/C=C2\SC(=S)N(CCCC(=O)Nc3ccccc3C(=O)O)C2=O)cc1	none
O=C(Nc1ccccc1)Nc1ccc(Cl)c([N+](=O)[O-])c1	SIAE primary 53.8
CC(C)(C)N(Cc1ccccc1)C(=O)COC(=O)C1CCN(c2ccc(C(F)(F)F)cn2)CC1	none (no result: GSTO1 counter)
O=c1[nH]nc(-c2ccc(F)cc2)cc1-c1ccccc1	none (no result: PAD4 FP inh, GSTO1 counter, Apaf-1 inh)
CCCC(=O)Nc1ccc(C(=O)NNC(=S)NC(=O)c2ccc(Br)o2)cc1	GSTO1 counter 43.7 | GSTO1 inh conf inactive
O=C1NC[C@H](CCCCN2C[C@H](Cc3ccc(O)cc3)N(Cc3ccccc3)C(=O)C2=O)N(Cc2ccccc2)C1=O	none (no result: PAD4 FP inh, GSTO1 counter, Apaf-1 inh)
O=C(COC(=O)c1cc(=O)[nH]c2ccccc12)Nc1nccs1	none
COc1ccc(C2/C(=C(/O)c3ccc4c(c3)CC(C)O4)C(=O)C(=O)N2CCCN2CCOCC2)cc1OC (stereo not drawn)	none
CCc1cccc(CC)c1NC(=O)c1ccccc1	none
COc1ccc(CNCC(O)(c2ccc(Cl)cc2)c2ccc(Cl)cc2)cc1OC	Apaf-1 inh 42
CCn1c(COc2ccccc2)nnc1SCC(=O)Nc1cc(OC)ccc1OC	none
COc1ccc(S(=O)(=O)Nc2c(O)ccc3ccccc23)cc1OC	GSTO1 counter 45 | GSTO1 inh conf inactive
COC(=O)CCSc1cc(NCCOC(C)=O)c([N+](=O)[O-])c2nonc12	none
CCOC(=O)C(=O)Nc1cc(C)on1	TDP2 inh 45
ClC(Cl)(Cl)c1nc2ccccc2n2nncc12	GSTO1 counter 64 | GSTO1 inh conf 52
Cc1ccc(C(O)CSc2nnc(-c3ccc4ccccc4c3)n2C)cc1 (stereo not drawn)	none
Cc1cccc(OCC(O)CN2C(C)(C)CC(O)CC2(C)C)c1 (stereo not drawn)	none
CN1CCN(c2cc(N3CCN(C(=O)c4ccco4)CC3)c3c4c(onc24)-c2ccccc2C3=O)CC1	Apaf-1 inh 82 (no result: TCR CD3 inh, SIAE primary, TDP2 inh)
O=C(O)c1ccc2c(c1)C(=O)/C(=C\c1ccco1)C2=O	GSTO1 counter 40 | GSTO1 inh conf 50
Cn1c2ccccc2c2cc(/C=N/NC(=O)c3ccccc3F)ccc21	none
CC1OC2(C)OC(=N)C1(C#N)C(C#N)(C#N)C2c1ccccc1 (stereo not drawn)	PAD4 FP inh 25.1
O=C(c1ccc(Cl)c(Cl)c1)c1cc(-c2ccccn2)c(N2CCOCC2)s1	none
CCCCCCCCCCCCCCCC[n+]1ccccc1	none (no result: PAD4 FP inh, GSTO1 counter, Apaf-1 inh)
CCN(c1ccccc1)S(=O)(=O)c1ccc(C(=O)N(CCCN(C)C)c2nc3cc4c(cc3s2)OCO4)cc1	none
Cc1cccc(CC(=O)Nc2ccon2)c1	GSTO1 counter 59 | GSTO1 inh conf inactive
O=C(C(c1ccccc1)c1ccccc1)N1CCN(CCN2C(=O)c3cccc4cccc(c34)C2=O)CC1	none
Cc1ccc(NC(=S)N=Nc2c(O)[nH]c3ccccc23)cc1	none
CCOc1ccc(NC(=O)CSc2nc3[nH]ncc3c(=O)n2-c2ccccc2OC)cc1	none
Cc1cc(O)c(N)c(C)c1Cl	GSTO1 counter 46 | GSTO1 inh conf inactive
Clc1cccc(Cl)c1C1Nc2cccc3cccc(c23)N1	GSTO1 counter 47.2 | GSTO1 inh conf inactive
CCc1ccc(NS(=O)(=O)c2ccc3c(c2)oc(=O)n3C)cc1	GSTO1 counter 53 | GSTO1 inh conf 44
Cc1ccc2[nH]c(=O)c(C3C(C#N)=C(N)Oc4c3ccc3cccnc43)cc2c1 (stereo not drawn)	SIAE primary 25
CC1=C(C(=O)OCc2ccccc2)C(c2ccccc2OS(=O)(=O)c2ccccc2[N+](=O)[O-])NC(=O)N1CCCC(=O)O (stereo not drawn)	GSTO1 counter 58 | GSTO1 inh conf 63
CC1(C)OC(=O)C(=CNc2cccc(O)c2)C(=O)O1	none
COc1ccc(N2CCN(C(=S)Nc3cccc(C)c3)CC2)cc1	none
CCOc1ccc(C2Nc3cccc4cccc(c34)N2)cc1OC	GSTO1 counter 45 | GSTO1 inh conf inactive
COC(=O)c1ccccc1NC(=O)c1ccccc1SC	GSTO1 counter 66 | GSTO1 inh conf inactive
CCCCCCCCN1[C@@H](CC(=O)O)c2cc(C(F)(F)F)ccc2S1(=O)=O	none
CN(C(=O)CSc1nc2cc([N+](=O)[O-])ccc2n1-c1ccc(F)cc1)C1CCS(=O)(=O)C1 (stereo not drawn)	none
COc1cccc(C2NC(CCSC)(C(=O)O)C3C(=O)N(C(C)C)C(=O)C23)c1O (stereo not drawn)	SIAE primary 20.6
COC(=O)CNC(=O)C1Nc2ccccc2C2C=CCC12 (stereo not drawn)	GSTO1 counter 43

Screening results from PubChem.
